We go through one molecule from ChEMBL document CHEMBL3046214, “Friedelane triterpenes from Celastrus vulcanicola as photosynthetic inhibitors” (J Agric Food Chem, 2010).

Assay [1] has as its system Physalis ixocarpa. Briefly: Effect on photosynthetic efficiency in Physalis ixocarpa intact leaves assessed as increase in PI(abs) level at 100 uM measured 72 hr post compound application. Type of assay: functional. As to conditions: in the assay text read “at 200 uM” for “at 100 uM”. The method, boiled down: (§1)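 P. ixocarpa plants sprayed 15 days after emergence (greenhouse, 25-30 °C; 20 mM DMSO stock diluted into 0.05% Tween-20; vehicle-sprayed controls). Leaves dark-adapted 15 min, then excited with 650 nm red LED light at 3000 μmol photons m-2 s-1. Chl a OJIP transients recorded with a Handy PEA at room temperature. PI(abs) is normalized to control; K-, J- and I-bands come from variable fluorescence difference curves; five replicates.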

For assay [2], the system named is Spinacia oleracea. Briefly: Increase in Magnesium-transporting ATPase activity in Spinacia oleracea (spinach) leaves chloroplasts thylakoids at 100 uM. The method, boiled down: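 Spinach chloroplasts were isolated in 350 mM sorbitol, 5 mM ascorbate, 20 mM MES pH 6.5, centrifuged at 3000g for 60 s, washed, and resuspended in 35 mM HEPES pH 7.6. Light-triggered Mg2+-ATPase activity of thylakoid membranes was measured as released inorganic phosphate. Ammonium chloride served as positive control.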

Assay [3] relates to Lolium perenne. In words: Effect on biomass production in Lolium perenne (perennial ryegrass) assessed as plant dry weight at 200 uM measured 14 days post compound application relative to untreated control. Type of assay: functional. The procedure, abridged: (§2)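 Greenhouse-grown plants (pots, watered daily, 25 to 30 °C) of similar size, sprayed at 15 (P. ixocarpa) or 18 (L. perenne) days after emergence. Compound taken from a 20 mM DMSO stock into aqueous 0.05% w/v Tween-20; controls were sprayed with water containing the same DMSO and Tween-20. Plants harvested at ground level, oven-dried at 65 °C to constant weight, then weighed.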

For assay [4], the system named is Spinacia oleracea. Briefly: Inhibition of uncoupled electron transport from water to MV in Spinacia oleracea (spinach) leaves chloroplasts up to 300 uM using Clark type electrode system based method. The format is functional, organism-based. The procedure, abridged:
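Water-to-MV electron transport measured with a Clark electrode in the basal medium (20 μg Chl/mL, 50 μM MV, 15 mM tricine-KOH pH 8.0, 1 min illumination), with 6 mM NH4Cl added as uncoupler.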

For assay [5], the system named is Spinacia oleracea. In words: Inhibition of phosphorylating noncyclic electron transport from water to MV in Spinacia oleracea (spinach) leaves chloroplasts up to 300 uM using Clark type electrode system based method. Type of assay: functional. The procedure, abridged: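 Clark-electrode measurement of water-to-MV electron flow in the basal medium (sorbitol, KCl, MgCl2, 0.5 mM KCN, 50 μM MV, 15 mM tricine-KOH pH 8.0; 20 μg Chl/mL; 1 min light), with 1 mM ADP and 3 mM KH2PO4 added.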

The test system of assay [6] is Physalis ixocarpa. Briefly: Inhibition of photosynthetic efficiency in Physalis ixocarpa intact leaves assessed as reduction in PI(abs) level at 200 uM measured 48 hr post compound application. Type of assay: functional. The procedure, abridged:
as §1

In assay [7] the test system is Spinacia oleracea. In words: Inhibition of basal electron transport from water to MV in Spinacia oleracea (spinach) leaves chloroplasts up to 300 uM using Clark type electrode system based method. The format is functional, organism-based.
Assay [8] has as its system Physalis ixocarpa. In words: Effect on biomass production in Physalis ixocarpa assessed as plant dry weight at 200 uM measured 14 days post compound application relative to untreated control. Type of assay: functional. The procedure, abridged:
as §2

Assay [9] concerns the target Photosystem II protein D1 (Spinacia oleracea) (UniProt P69560). In words: Inhibition of uncoupled photosystem II electron transport and partial reactions in Spinacia oleracea (spinach) leaves assessed as electron transport rate from water to DCBQ at 50 uM measured per mg of chlorophyll relative to untreated control. Also noted: scale not given: the % may be the effect or the level left. The procedure, abridged:
(§3)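 Uncoupled PSII water-to-DCBQ rate: 3 mL of 100 mM sorbitol, 10 mM KCl, 5 mM MgCl2, 0.5 mM KCN, 15 mM tricine-KOH pH 8.0, with 100 μM DCBQ, 1 μM DBMIB, 6 mM NH4Cl and chloroplasts at 20 μg Chl/mL, illuminated 1 min. Rates are in μequiv e-/h mg Chl, percent of control, three replicates.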

The target is the same in assay [10]. In words: Inhibition of uncoupled photosystem II electron transport and partial reactions in Spinacia oleracea (spinach) leaves assessed as electron transport rate from water to SiMo at 50 uM measured per mg of chlorophyll relative to untreated control. Also noted: scale not given: the % may be the effect or the level left. The method, boiled down: (§4)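 Uncoupled partial PSII reaction from water to silicomolybdate, run in the PSII medium (sorbitol, KCl, MgCl2, KCN, 15 mM tricine-KOH pH 8.0, 6 mM NH4Cl, 20 μg Chl/mL, 1 min light). DCBQ/DBMIB were replaced by 200 μM SiMo plus 10 μM DCMU. Rates are in μequiv e-/h mg Chl, relative to control, three replicates.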

Assay [11] deals with Physalis ixocarpa. Briefly: Inhibition of photosynthetic efficiency in Physalis ixocarpa intact leaves assessed as loss of K-bands at 200 uM measured 72 hr post compound application. Type of assay: functional, organism-based. The procedure, abridged: as §1
Assay [12] concerns the target Photosystem II protein D1 (Spinacia oleracea) (UniProt P69560). In words: Inhibition of uncoupled photosystem II electron transport and partial reactions in Spinacia oleracea (spinach) leaves assessed as electron transport rate from water to SiMo at 300 uM measured per mg of chlorophyll relative to untreated control. Further details: scale not given: the % may be the effect or the level left. The procedure, abridged: as §4

The subject of assay [13] is Lolium perenne. Briefly: Inhibition of photosynthetic efficiency in Lolium perenne (perennial ryegrass) at 100 uM measured 72 hr post compound application. The format is functional. The procedure, abridged: (§5)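 Greenhouse L. perenne sprayed 18 days after emergence (20 mM DMSO stock diluted into 0.05% Tween-20; vehicle-sprayed controls). Leaves dark-adapted 15 min, then excited with 3000 μmol photons m-2 s-1 red light (650 nm) from three LEDs. OJIP transients recorded at room temperature with a Handy PEA. PI(abs) and other parameters are shown on radar plots normalized to control.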

The test system of assay [14] is Physalis ixocarpa. Briefly: Effect on biomass production in Physalis ixocarpa assessed as plant dry weight at 100 uM measured 14 days post compound application relative to untreated control. Type of assay: functional. The method, boiled down: as §2
Assay [15] relates to Spinacia oleracea. In words: Inhibition of photophosphorylation in Spinacia oleracea (spinach) leaves chloroplasts by titrimetry. The format is functional. The following applies: read-out: I50. The procedure, abridged: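 Intact spinach chloroplasts (20 μg Chl/mL) were osmotically broken in 3 mL of weakly buffered medium: 100 mM sorbitol, 10 mM KCl, 5 mM MgCl2, 0.5 mM KCN, 1 mM tricine-KOH pH 8.0, 50 μM MV and 1 mM ADP. ATP synthesis was taken from the medium alkalization rate in the linear part of illumination, calibrated by HCl back-titration, as μmol ATP (mg Chl)-1 h-1. I50 was obtained from concentration-activity plots; three replicates.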

For assay [16], the system named is Lolium perenne. In words: Effect on biomass production in Lolium perenne (perennial ryegrass) assessed as plant dry weight at 100 uM measured 14 days post compound application relative to untreated control. The format is functional. The method, boiled down:
as §2

Assay [17] concerns the target Photosystem II protein D1 (Spinacia oleracea) (UniProt P69560). In words: Inhibition of uncoupled photosystem II electron transport and partial reactions in Spinacia oleracea (spinach) leaves assessed as electron transport rate from water to DCBQ at 100 uM measured per mg of chlorophyll relative to untreated control. Further details: scale not given: the % may be the effect or the level left. The procedure, abridged: as §3

For assay [18], the system named is Lolium perenne. In words: Inhibition of photosynthetic efficiency in Lolium perenne (perennial ryegrass) at 200 uM measured 24 to 72 hr post compound application. Type of assay: functional. The procedure, abridged: as §5
Assay [19] has as its target Photosystem II protein D1 (Spinacia oleracea) (UniProt P69560). Briefly: Inhibition of uncoupled photosystem II electron transport and partial reactions in Spinacia oleracea (spinach) leaves assessed as electron transport rate from water to DCBQ at 200 uM measured per mg of chlorophyll relative to untreated control. Also noted: scale not given: the % may be the effect or the level left. The method, boiled down:
as §3

Assay [20] deals with Lolium perenne. Briefly: Inhibition of photosynthetic efficiency in Lolium perenne (perennial ryegrass) at 100 uM measured 48 hr post compound application. Type of assay: functional, organism-based. The method, boiled down: as §5

Activity calls are given as the source filed them. The rule behind the calls is not given here.

One may read the inhibition as the drop in the measured response relative to a control, in per cent. For `C[C@H]1C(=O)CC[C@@H]2[C@]1(C)CC[C@H]1[C@@]2(C)CC[C@@]2(C)[C@@H]3CC(C)(C)CC[C@]3(CO)CC[C@]12C` [CANOPHYLLOL], the Activity in the assay on Physalis ixocarpa [1] is 10%; in the assay on Spinacia oleracea [2], 110%; with Lolium perenne [3], 140.3%; in the assay with Physalis ixocarpa [8], 99%; in assay [9], 89%; in [10] it was 60%. Besides, the Activity stood at 0% in [12]; 81.5% in the assay on Physalis ixocarpa [14]; 117.1% in the assay on Lolium perenne [16]; 68% in assay [17]; 50% in assay [19]. The inhibition entry in the assay on Spinacia oleracea [4], in the assay on Spinacia oleracea [5], in the assay on Spinacia oleracea [7] and with Physalis ixocarpa [11] was “Active” each time. For the same molecule, the inhibition at 200 µM with Physalis ixocarpa [6] turned out to be 10%. Further, the inhibition at 100 µM with Lolium perenne [13] was found to be 15%. Besides, the IC50 in the assay with Spinacia oleracea [15] amounted to 124 µM. In addition, the inhibition result in the assay with Lolium perenne [18] and in the assay with Lolium perenne [20] was “inactive” each time.
